The structures appear in SMILES notation. pEC50: −log10 of the molar value. In brackets after ≈: the same amount, converted by molar mass.

The text below walks through data of ChEMBL document CHEMBL4651341, “The discovery of a novel series of compounds with single-dose efficacy against juvenile and adult Schistosoma species” (PLoS Negl Trop Dis, 2021).

Series [1] in a line: Mean plasma concentration at 24h in Swiss albino male mice at […] per compound (administered orally in a mixture of 5 compounds to 3 mice) assessed by LCMS/MS. Particulars: mouse, po. The format is ADME, organism-based.
Series [2] can be described thus: Mean half-life in Swiss albino male mice at 1 mg/kg per compound (administered iv in a mixture of 5 compounds to 3 mice) assessed by LCMS/MS. The format is ADME, organism-based. As to conditions: mouse, in vivo. A digest of the protocol: (§1)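 Male Swiss albino mice (~30 g), 3 per experiment, mostly dosed as mixtures of 5 compounds iv via the lateral tail vein. Vehicle: 10% DMSO/90% 50 mM Na2HPO4 with 0.5% Tween-80. Plasma stored at −20 °C and quantified by LC-MS after acetonitrile precipitation.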

A short description of series [3]: Concentration of drug in plasma at 24h following oral drug adminstration at given dose. Determined by LCMS/MS. The format is ADME, organism-based. As to conditions: CD1, mouse. Put shortly:
(§2)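 Plasma sampled from the mice of the efficacy experiments, each animal sampled once: one animal per group at 1, 4 and 8 h, two per group at 24 h. Plasma prepared by acetonitrile protein precipitation and analysed by LC-MS against a 10-point calibration line spiked in blank matrix, with QCs at three or more levels.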

Series [4] in a line: Mean plasma concentration at 4h in Swiss albino male mice at […] per compound (administered orally in a mixture of 5 compounds to 3 mice) assessed by LCMS/MS. The format is ADME, organism-based. As to conditions: mouse, po.
Series [5] can be described thus: Solubility at 25 degC of compound (diluted from DMSO) in FaSSIF at pH 6.5 (2.24 g/l of SIF powder [Na-taurocholate: 3.0mM, Lecithin:0.75mM, Pancreatin:10mg/ml], 0.42 g/l of NaOH, 4.4 g/l NaH₂PO₄ monobasic dihydrate, 6.19 g/l NaCl) determined after 24h (1h sonication, 22h shaking, 1h sonication) by LCMS/MS. The format is physicochemical.
Series [6] in a line: Plasma protein binding determined at 10uM by LC-MS/MS. The format is ADME, cell-free. Put shortly: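 Equilibrium dialysis of plasma spiked at 10 µM (0.1% DMSO) against PBS pH 7.4, 6 h at 37 °C, duplicates. Both chambers analysed by LC-MS/MS after acetonitrile precipitation. % free = buffer/plasma area ratio; recovery also calculated.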
Series [7] in a line: Percentage of parent compound remaining after incubation for 90 minutes with cyropreserved mouse hepatocytes at a concentration of 1uM compound and […], determined by LCMS. Particulars: cryopreserved mouse hepatocytes, read-out: Stability. The format is ADME, tissue-based, Hepatocyte. A digest of the protocol: (§3)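 Compound was incubated at 1 µM final (2 µM working solution mixed 1:1 with hepatocyte suspension) in supplemented KHB pH 7.4. Conditions: 37 °C, 5% CO2, gentle mixing, duplicates. Reaction quenched with ice-cold acetonitrile containing standard; analysed by LC-MS/MS. % remaining = AUC at t / AUC at T0.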

A short description of series [8]: Mean oral bioavailability in Swiss albino male mice at […] per compound (administered in a mixture of 5 compounds to 3 mice) assessed by LCMS/MS. Note: dose 2.5 mg/kg. The format is ADME, organism-based. As to conditions: male, Swiss albino, mouse, in vivo, read-out: Bioavailability.
Series [9] can be described thus: Mean volume of distribution at steady state in Swiss albino male mice at 1 mg/kg per compound (administered iv in a mixture of 5 compounds to 3 mice) assessed by LCMS/MS. The format is ADME, organism-based. Particulars: mouse, in vivo, read-out: Volume. A digest of the protocol:
as §1

Series [10] is described as follows: Mean AUC inf in Swiss albino male mice at 1 mg/kg per compound (administered iv in a mixture of 5 compounds to 3 mice) assessed by LCMS/MS. The format is ADME, organism-based. Particulars: male, Swiss albino, mouse, in vivo. Put shortly: (§4)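 Male Swiss albino mice (~30 g), 3 per experiment, mostly dosed as mixtures of 5 compounds iv via the lateral tail vein. Vehicle: 10% DMSO/90% 50 mM Na2HPO4 with 0.5% Tween-80. Blood sampled at 5, 15, 30 min and 1, 2, 4, 8, 24 h. Plasma stored at −20 °C and quantified by LC-MS after acetonitrile precipitation.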

The nature of series [11]: Mean time to peak plasma concentration in Swiss albino male mice at […] per compound (administered orally in a mixture of 5 compounds to 3 mice) assessed by LCMS/MS. The format is ADME, organism-based. As to conditions: mouse, po.
Series [12] relates to Schistosoma mansoni. Kind of series: Concentration required to kill 50% of 42 day old worms 5 days after drug treatment. The format is functional, organism-based. As to conditions: Puerto Rican, 120 h. Put shortly: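 Adult S. mansoni were perfused from CD1 mice 6 weeks post-infection and washed. They were cultured 3 pairs per well in 1 mL DMEM with 2 mM glutamine, penicillin/streptomycin and 10% FCS […] at 37 °C, 5% CO2. Viability of individual worms was scored on day 5 (120 h).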

Series [13] can be described thus: Mean observed clearance in Swiss albino male mice at 1 mg/kg per compound (administered iv in a mixture of 5 compounds to 3 mice) assessed by LCMS/MS. The format is ADME, organism-based. Particulars: male, Swiss albino, mouse, in vivo, read-out: Clearance (converted). A digest of the protocol: as §4
Series [14] in a line: Concentration required to kill 50% HepG2 cells as detected by MTT staining. The format is toxicity, cell-based. Particulars: homo sapiens, read-out: TC50 (the source's name).
The subject of series [15] is Schistosoma mansoni. In words: Concentration required to kill 50% of 21 day old worms 5 days after drug treatment. The format is functional, organism-based. As to conditions: Puerto Rican, 120 h. Put shortly:
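Juvenile S. mansoni (Puerto Rican strain) were perfused from CD1 mice 3 weeks post-infection and washed. They were cultured 6–8 per well in 200 µL DMEM with 2 mM glutamine, penicillin/streptomycin and 10% FCS at 37 °C, 5% CO2. Viability of individual worms was scored on day 5 after dosing (120 h).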

In series [16] the test system is Schistosoma mansoni. In words: Percentage of worms remaining following treatment of female CD1 mice infected with S. mansoni worms (21 day old - juvenile or 42 day old - adult) with compound by oral gavage. Worms were recovered by portal perfusion with citrate saline 8-14 days post treatment and counted. Percentages are from a mean of 5 or 6 animals. The format is functional, Mus musculus. Also on record: concentration or dose not given beside the values. Put shortly:
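Female CD1 mice were infected subcutaneously with 150 cercariae and treated at day 21 (juvenile) or day 42 (adult). Single oral gavage, or two doses 12 h apart, given in 7% Tween-80/3% ethanol/water (sonicated) or in 1:19 DMSO:corn oil. Controls received vehicle only. Worm recoveries are group means, n = 5–6.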

Series [17] can be described thus: Partition coefficient of compound between n-octanol and PBS (pH7.4). The format is physicochemical. As to conditions: octanol/water, pH 7.4. Put shortly: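 Shake-flask method using octanol and PBS pH 7.4, each pre-saturated with the other. Compound was shaken 2 h at 850 rpm, 25 °C, then the phases were separated by centrifugation and both layers diluted and analysed by LC-MS/MS. LogD = log(octanol AUC × relative dilution / buffer AUC).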

Series [18] is described as follows: Percentage of parent compound remaining after incubation for 90 minutes with cyropreserved human hepatocytes at a concentration of 1uM compound and 1 million cells/uL, determined by LCMS/MS. The format is ADME, tissue-based, Hepatocyte. As to conditions: cryopreserved human hepatocytes, read-out: Stability. Put shortly: as §3
The nature of series [19]: Solubility at 25 degC of compound (diluted from DMSO) in FeSSIF at pH 5.0 (11.2 g/l of SIF powder [Na-taurocholate: 15.0mM, Lecithin:3.75mM, Pancreatin:40mg/ml], 4.04 g/l of NaOH, 8.65 g/l Glacial Acetic Acid, 11.87 g/l NaCl) determined after 24h (1h sonication, 22h shaking, 1h sonication) by LCMS/MS. The format is physicochemical.
A short description of series [20]: Solubility at 25 degC of compound (diluted from DMSO) in PBS at pH 7.4 determined after 24h (1h sonication, 22h shaking, 1h sonication) by LCMS/MS. The format is physicochemical.
Series [21] can be described thus: Concentration of drug in plasma at 4h following oral drug adminstration at given dose. Determined by LCMS/MS. The format is ADME, organism-based. As to conditions: CD1, mouse. Put shortly: as §2

`CCc1nc2cnc(-c3ccc(F)c(C(F)(F)C(F)(F)F)c3)cn2c1-c1c(F)cc(O)cc1F`: the concentration at 24 h in [1] amounted to 123 ng/mL; in [3], 10.4 ng/mL. Moreover, the half-life (as a rule, the time needed for the level to fall by half in the phase considered) in [2] is 24.7 h. The concentration at 4 h in series [4] is 208 ng/mL; in series [21] it was 104 ng/mL. For the same molecule, the kinetic solubility (as a rule, the concentration staying in solution when a stock, usually in DMSO, is diluted into the medium) at 24 h is 111 µM (≈ 54.1 µg/mL) in series [5], 200 µM (≈ 97.5 µg/mL) in series [19] and 0.742 µM (≈ 0.362 µg/mL) in series [20]. For the same molecule, the Binding came out at 99.9955% in series [6] (human) and 99.9935% in series [6] (mouse). In addition, the remaining at 1.5 h, 1 µM in [7] came out at 61.5%; in series [18] it was 41.7%. Further, the bioavailability (usually the share of a dose that reaches the circulation, judged against a reference dose that is usually intravenous) in series [8] was 83.2%. In addition, in [9], the Vd is 7.32 L/kg. Moreover, the AUC(0-inf) – broadly, total exposure, with the tail of the curve extrapolated – in series [10] is 2210 ng·h/mL. Further, in series [11], the Tmax (as a rule, the time from dosing to the highest level) came out at 0.25 h. Besides, the results for the negative logarithm of the EC50 (pEC50) in [12] and in series [15] were 8.04 and 7.87, respectively. The clearance (commonly the rate of elimination divided by the concentration) in series [13] is 3.82 mL/min/kg. Further, in [14], the CC50 was determined as 7230 nM. Moreover, the Efficacy in [16] is 49.1%. In addition, the Lipophilicity in series [17] is reported as 6.33 =.
